Assay outcomes: PubChem BioAssay, Johns Hopkins Ion Channel Center
MrgX1 allo act: human MrgX1 positive allosteric modulation, primary screen; Q96LB2; MrgX1-HEK293, Fluo-4 calcium flux, FDSS; hits give high values; B-score at 10 µM; actives 0.63% (n = 310,000);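 active = plate-corrected calcium response at least 3 library SD above typical, normal starting fluorescence, not activating the receptor alone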;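 also: compound read alongside a low EC10 to EC30 dose of BAM8-22 agonist; peak minus trough fluorescence over baseline measured at the second addition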
MrgX1 antagonist: antagonists of human MrgX1 receptor | actives 1.3% (n = 310,000) | AID 588676 | MRGX1-HEK293 calcium flux, Fluo-4, BAM8-22 antagonism; hits give low values | B-score at 10 µM;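 active = calcium-response B-score plate-corrected more than 3 library SD below zero, starting fluorescence within 5 deviations, no agonist response on first addition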;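 also: peak minus trough fluorescence over baseline after final BAM8-22 challenge near maximal dose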
MrgX1 agonist: activates human MrgX1 receptor signaling; MrgX1-HEK293 cells, Fluo-4 calcium fluorescence, agonist mode; hits give high values; Q96LB2; actives 0.44% (n = 310,000); B-score at 10 µM;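 active = calcium response B-score plate-corrected fluorescence ratio at least 3 library SD, with starting fluorescence B-score inside 5 SD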
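Material: MrgX1-expressing HEK293 cells / Dosing: compound as first of three additions / Incubation: overnight seeding, then 1 h dark dye loading / Signal: Fluo-4 NW calcium fluorescence / Evaluation: B-scored fluorescence response ratio / Benchmarks: positive and negative control wells on each plate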
RGS4 block: human RGS4 inhibition | B-score at 10 µM | AID 463165 | P49798 | HEK293 M3R/RGS4 inducible, Fluo-4 calcium flux; hits give high values; triggered by carbachol at its EC20 | actives 0.45% (n = 310,000);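 active = B-score, a plate-corrected calcium signal, over three deviations above library mean, with baseline fluorescence within five deviations of library mean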;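 also: RGS4 expression induced by doxycycline in cells with stable M3 receptor; B-score is computed from the integrated fluorescence ratio over baseline after carbachol; higher B-score means a larger calcium signal and so more RGS4 inhibition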
Target sequence (P49798 whole entry, looked up): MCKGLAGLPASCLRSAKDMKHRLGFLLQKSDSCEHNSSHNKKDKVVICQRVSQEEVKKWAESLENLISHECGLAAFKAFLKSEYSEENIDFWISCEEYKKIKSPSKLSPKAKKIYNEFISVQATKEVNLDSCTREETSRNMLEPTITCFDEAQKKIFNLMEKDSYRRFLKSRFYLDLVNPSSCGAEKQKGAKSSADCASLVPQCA
RGS4 act: RGS4 potentiation or activation. actives 0.92% (n = 310,000). HEK293 M3R/inducible RGS4, carbachol calcium flux Fluo4; hits give low values. B-score at 10 µM;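 active = B-score of the integrated calcium signal more than 4 SD below the library mean, with starting fluorescence not abnormally high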;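 also: negative B-score means reduced calcium response which marks RGS4 activation or potentiation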
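System: HEK293 FlpIn-TREx cells, stable M3R, doxycycline-inducible RGS4. Timing: overnight RGS4 induction, 30 min dye load 37 °C, 20 min compound RT. Also added: carbachol, ECmax concentration. Measured by: Fluo4 fluorescence kinetic imaging of calcium. Evaluation: integrated calcium ratio converted to B score.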
Numbers without * were called inactive; i = inactive; . = no result shown. Only some compounds are listed: those with a hit (about 3.5% of all), similar ones and a draw of the others.

SMILES | MrgX1 allo act | MrgX1 antagonist | MrgX1 agonist | RGS4 block | RGS4 act
O=C1c2ccccc2NC(c2cccc(Cl)c2)N1N=C1CCCCCC1 (configuration not stated) | 8.65* | i | i | i | i
CSc1cccc(NC(=O)/C=C/c2ccco2)c1 | 6.54* | i | i | i | i
Cc1cc(C(=O)NNS(=O)(=O)c2ccc(C(C)(C)C)cc2)nn1C(C)(C)C | 9.82* | i | i | i | i
CCOC(=O)c1nn(-c2ccc(Cl)cc2)c(=O)c(C#N)c1C | i | i | i | i | i
O=C(OCn1nnc2ccccc2c1=O)c1ccc(O)cc1 | 12.2* | i | i | i | i
COc1ccc(N(C(=O)c2cccnc2)S(=O)(=O)c2cccc([N+](=O)[O-])c2)cc1 | 6.66* | i | i | i | i
Cc1cccc(Oc2ncnc(N)c2[N+](=O)[O-])c1C | i | i | i | i | i
CCOC(=O)C1=C(CSc2nc3c(cc2C#N)CN(C)CC3)OC(N)=C(C#N)C1c1ccccc1 (configuration not stated) | i | i | i | . | .
CC1CC(N(C(=O)c2ccco2)c2ccccc2)c2ccccc2N1 (configuration not stated) | 6.51* | i | i | i | i
COc1ccc2c(COC(=O)c3cccc(S(=O)(=O)NCC(C)C)c3)cc(=O)oc2c1 | i | i | i | i | -7.19*
Cc1ccc(S(=O)(=O)NNC(=O)C(O)(c2ccccc2)c2ccccc2)cc1 | i | i | i | i | i
Cc1ccc(SCc2nc3ncccn3c2Br)cc1 | i | i | i | i | -7.57*
COc1ccc(-c2ccncc2)cc1OC | i | i | i | i | i
O=C(NC1CCN(C(=O)N2CCOCC2)CC1)c1ccccc1 | i | i | i | i | i
CN(CC(=O)Nc1ccccc1Cl)C(=O)COC(=O)c1ccc(Cl)cc1[N+](=O)[O-] | i | i | i | i | i
COc1ccccc1N1CCN(CCNC(=O)Nc2cccc(C)c2C)CC1 | i | i | i | i | i
O=C(CSc1ccccn1)Nc1ccc(NC(=O)CSc2ccccn2)cc1 | i | i | i | i | i
Cn1c(=O)c2c(SCC(=O)Nc3ccc4c(c3)OCCO4)nc(CC(C)(C)C)nc2n(C)c1=O | i | i | i | i | i
COc1ccc(S(=O)(=O)/N=C2/NC(=O)/C(=C/c3ccco3)S2)cc1 | 7.5* | i | i | i | i
CCc1ccc(C2=CC(c3cc(Br)ccc3F)n3ncnc3N2)cc1 (configuration not stated) | 11* | i | i | . | .
Cc1nc(N2CCOCC2)c2c(C)c(C(=O)Nc3ccc(F)cc3Cl)sc2n1 | i | i | i | i | i
O=C(COC(=O)c1ccccn1)NCc1ccccc1 | i | i | i | i | i
Cc1noc(NS(=O)(=O)c2ccc(NC(=O)c3nn(-c4ccc(F)cc4)ccc3=O)cc2)c1C | i | i | i | i | i
CCOC(=O)c1sc2nc(C)nc(N3CCCCC3C)c2c1C (configuration not stated) | i | i | i | i | -7.31*
CCN(CC)CCNC(=O)c1ccc(NC(=O)c2cn(-c3ccccc3)nc2-c2cccs2)cc1 | i | i | i | i | -8.07*
SMILES | MrgX1 allo act | MrgX1 antagonist | MrgX1 agonist | RGS4 block | RGS4 act
Cn1ccnc1C1CCCCN1Cc1nc(Cc2ccccc2F)no1 (configuration not stated) | i | i | i | i | i
C=CCN(C(=O)c1csnn1)C(C(=O)NC1CCCC1)c1ccc(Cl)cc1 (configuration not stated) | i | i | i | i | i
Cn1cc(S(=O)(=O)NCC2CCCO2)c(=O)n(C)c1=O (configuration not stated) | i | i | i | i | i
CN1C(=S)SC(N2OC3C(=O)N(c4ccccc4)C(=O)C3C2c2ccc(Cl)cc2)C1(C)C (configuration not stated) | i | i | i | i | i
Cc1ccc(-n2nc(C)c3c(C)c(CCC(=O)Nc4ccc(CN5CCCC5)cc4)c(C)nc32)cc1 | i | i | i | i | -7.09*
N#Cc1ccc(NC(=O)CNc2cc(S(=O)(=O)N3CCOCC3)ccc2NCC2CCCO2)cc1 (configuration not stated) | 6.61* | i | i | i | i
Cc1nc(C(=O)Nc2cc(Cl)ccc2Cl)nn1-c1cc(OC(C)C)c(Cl)cc1Cl | i | -5.14* | i | i | i
CCc1ccc(NC(=S)N(Cc2cccc(Br)c2)CC2CCC(C(=O)O)CC2)cc1 (configuration not stated) | i | i | i | i | i
